Test results: ChEMBL document CHEMBL1124666, “Novel linked antiviral and antitumor agents related to netropsin and distamycin: synthesis and biological evaluation” (1989)

Experiments:
Vaccinia virus [1] = assay: Minimum cytotoxic concentration against vaccinia virus in primary rabbit kidney cell cultures; type: functional; conditions: Orthopoxvirus vaccinia
Vaccinia virus [2] = assay: Minimum inhibitory concentration against vaccinia virus in primary rabbit kidney cell cultures of experiment 1; type: functional; conditions: Orthopoxvirus vaccinia
Human alphaherpesvirus 2 = assay: Minimum inhibitory concentration against Herpes simplex virus 2(G); type: functional
Vaccinia virus [3] = assay: Minimum cytotoxic concentration against vaccinia virus embryonic skin muscle cell cultures; type: functional; conditions: Orthopoxvirus vaccinia
Vaccinia virus [4] = assay: Minimum cytotoxic concentration against vaccinia virus in Vero cell cultures; type: functional; conditions: Orthopoxvirus vaccinia
[5] = Minimum cytotoxic concentration in primary rabbit kidney (PRK) cell cultures; type: functional, Oryctolagus cuniculus
Calf thymus DNA = assay: Relative binding constant to calf thymus DNA; type: nucleic-acid assay; conditions: Bos taurus
Method in brief: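 Ethidium displacement: Tris-EDTA buffer pH 8 with 1.3 μM ethidium bromide and calf thymus DNA (1.35 μM final); drug aliquots added, fluorescence read after a few minutes' equilibration (excitation 525 nm, emission 600 nm). Drug level giving 50% fluorescence decrease converted to relative binding constant taking ethidium binding constant as 10^7 M-1.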

[6] = Inhibition of Moloney Murine Leukemia Associated Reverse Transcriptase; type: functional, Mus musculus
Vaccinia virus [7] = assay: Minimum inhibitory concentration against vaccinia virus embryonic skin muscle cell cultures; type: functional; conditions: Orthopoxvirus vaccinia
Vaccinia virus [8] = assay: Minimum cytotoxic concentration against vaccinia virus in HeLa cell cultures; type: functional; conditions: Orthopoxvirus vaccinia
[9] = system: Vesicular stomatitis virus; assay: Minimum inhibitory concentration against Vesicular stomatitis virus; type: functional
Vaccinia virus [10] = assay: Minimum inhibitory concentration against vaccinia virus in Vero cell cultures of experiment 1; type: functional; conditions: Orthopoxvirus vaccinia
Vaccinia virus [11] = assay: Minimum inhibitory concentration against Vaccinia virus; type: functional; conditions: Orthopoxvirus vaccinia
Human alphaherpesvirus 1 = assay: Minimum inhibitory concentration against Herpes simplex virus 1(KOS); type: functional
Vaccinia virus [12] = assay: Minimum inhibitory concentration against vaccinia virus in HeLa cell cultures; type: functional; conditions: Orthopoxvirus vaccinia
P388 [13] = assay: Inhibitory effect on the proliferation of murine leukemia (P388) cells; type: functional; conditions: Mus musculus, read-out: ID50 (the source's name)
Vaccinia virus [14] = assay: (§1) Minimum inhibitory concentration against vaccinia virus in primary rabbit kidney cell cultures of experiment 2; type: functional; conditions: Orthopoxvirus vaccinia
Vaccinia virus [15] = assay: Minimum inhibitory concentration against vaccinia virus in Vero cell cultures of experiment 2; type: functional; conditions: Orthopoxvirus vaccinia
Raji [16] = assay: Inhibitory effect on the proliferation of human B lymphoblast (Raji) cells; type: functional; conditions: read-out: ID50 (the source's name)
Vaccinia virus [17] = assay: as §1; type: functional, Orthopoxvirus vaccinia
L1210 [18] = assay: Inhibitory effect on the proliferation of murine leukemia (L1210) cells; type: functional; conditions: Mus musculus, read-out: ID50 (the source's name)
FM3A [19] = assay: Inhibitory effect on the proliferation of murine mammary carcinoma (FM3A) cells; type: functional; conditions: Mus musculus, read-out: ID50 (the source's name)
[20] = Inhibitory effect on the proliferation of human T-lymphoblast (Molt/4F) cells; type: functional; conditions: read-out: ID50 (the source's name)
L1210 [21] = assay: Inhibitory effect on the proliferation of murine leukemia (L1210 ) cells; type: functional; conditions: Mus musculus, read-out: ID50 (the source's name)
Raji [22] = assay: Inhibitory effect on the proliferation of human B lymphoblast (Raji ) cells; type: functional; conditions: read-out: ID50 (the source's name)
FM3A [23] = assay: Inhibitory effect on the proliferation of murine mammary carcinoma (FM3A ) cells; type: functional; conditions: Mus musculus, read-out: ID50 (the source's name)
[24] = Inhibitory effect on the proliferation of human T-lymphoblast (Molt/4F ) cells; type: functional; conditions: read-out: ID50 (the source's name)
Vaccinia virus [25] = assay: Minimum cytotoxic concentration against Vero cell cultures; type: functional; conditions: Orthopoxvirus vaccinia
Method in brief: (§2)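 Host cell cultures (primary rabbit kidney, HeLa, Vero, or E6SM embryonic skin-muscle cells, as named) exposed to compound. Minimum cytotoxic concentration taken as the concentration required to cause a microscopically detectable alteration of normal cell morphology.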

PRK = assay: Compound was evaluated for the minimum cytotoxic concentration in primary rabbit kidney (PRK) cell cultures; type: functional; conditions: Oryctolagus cuniculus; method in brief: as §2
Vaccinia virus [26] = assay: Minimum cytotoxic concentration against embryonic skin muscle cell cultures; type: functional; conditions: Orthopoxvirus vaccinia; method in brief: as §2
Vaccinia virus [27] = assay: Minimum cytotoxic concentration against primary rabbit kidney cell cultures; type: functional; conditions: Orthopoxvirus vaccinia; method in brief: as §2
Vaccinia virus [28] = assay: Minimum cytotoxic concentration against HeLa cell cultures; type: functional; conditions: Orthopoxvirus vaccinia; method in brief: as §2
P388 [29] = assay: Concentration which leads to inhibitory effect on the proliferation of murine leukemia (P388) cells; type: functional; conditions: Mus musculus, read-out: ID50 (the source's name)
Method in brief: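 Murine P388 leukaemia cells grown in Fischer's medium with 10% fetal calf serum. Compounds dissolved in water, or sonicated and given as a suspension if poorly soluble. Cells seeded at 1 × 10^5 per well and grown 72 h at 37 °C in humidified 5% CO2 with drug. Viability read by MTT formazan optical density at 570 nm (reference 630 nm).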

Vaccinia virus [30] = assay: Minimum cytotoxic concentration against vaccinia virus against embryonic skin muscle cell cultures; type: functional; conditions: Orthopoxvirus vaccinia
[31] = Orthopoxvirus vaccinia, read-out: MIC

Row | Compound | MCC (Vaccinia virus [1]) [µg/mL] | MIC (Vaccinia virus [2]) [µg/mL] | MIC (Human alphaherpesvirus 2) [µg/mL] | MCC (Vaccinia virus [3]) [µg/mL] | MCC (Vaccinia virus [4]) [µg/mL] | MCC [5] [µg/mL] | Binding constant (Calf thymus DNA) [M⁻¹] | ID50 [6] [µg/mL] | MIC (Vaccinia virus [7]) [µg/mL] | MCC (Vaccinia virus [8]) [µg/mL] | MIC [9] [µg/mL] | MIC (Vaccinia virus [10]) [µg/mL] | MIC (Vaccinia virus [11]) [µg/mL] | MIC (Human alphaherpesvirus 1) [µg/mL] | IC50 (P388 [13]) [µg/mL] | MIC (Vaccinia virus [14]) [µg/mL] | MIC (Vaccinia virus [15]) [µg/mL] | MIC (Vaccinia virus [17]; [31]) [µg/mL] | IC50 (L1210 [21]) [µg/mL] | IC50 (Raji [22]) [µg/mL] | also measured
1 | Cl.Cl.Cn1cc(NC(=O)c2cc(NC(=O)CCCCCCCCCCC(=O)Nc3cc(C(=O)Nc4cc(C(=O)NCCC(=N)N)n(C)c4)n(C)c3)cn2C)cc1C(=O)NCCC(=N)N | > 40 | 2 | 7 | > 40 | > 100 | >40 | 2.2e+07 | 9.1 | 0.2 | > 40 | > 10 | > 40 | 2 | > 10 | 4.8 | – | – | – | – | – | MIC (Vaccinia virus [12]): 2 µg/mL
2 | Cl.Cl.Cn1cc(NC(=O)c2cc(NC(=O)Nc3cc(C(=O)Nc4cc(C(=O)NCCC(=N)N)n(C)c4)n(C)c3)cn2C)cc1C(=O)NCCC(=N)N | 40 | 7 | 20 | 100 | > 40 | >40 | 5.6e+07 | – | 2 | > 40 | > 40 | 20 | 7 | > 10 | 8 | 7 | 20 | 20 | – | – | IC50 (Raji [16]): > 100 µg/mL; IC50 (L1210 [18]): > 100 µg/mL; IC50 (FM3A [19]): > 100 µg/mL; IC50 [20]: > 100 µg/mL
3 | Cl.Cl.Cn1cc(NC(=O)c2cc(NC(=O)CCCCCCCC(=O)Nc3cc(C(=O)Nc4cc(C(=O)NCCC(=N)N)n(C)c4)n(C)c3)cn2C)cc1C(=O)NCCC(=N)N | > 100 | 7 | > 40 | > 100 | > 200 | >100 | 9e+06 | 34.2 | 0.7 | > 200 | > 100 | 40 | 0.2 | > 40 | 0.75 | 7 | 70 | 20 | 10.8 | 4.36 | IC50 (FM3A [23]): 32 µg/mL; IC50 [24]: 3.3 µg/mL
4 | Cl.Cl.Cn1cc(NC(=O)c2cc(NC(=O)CCCCC(=O)Nc3cc(C(=O)Nc4cc(C(=O)NCCC(=N)N)n(C)c4)n(C)c3)cn2C)cc1C(=O)NCCC(=N)N | > 40 | 100 | > 10 | 100 | > 400 | >40 | 1e+07 | 57.2 | 7 | > 400 | > 10 | 1 | 0.7 | > 10 | 1.05 | 2 | 2 | 0.7 | 24.3 | 13.3 | IC50 (FM3A [23]): 57.8 µg/mL; IC50 [24]: 5.62 µg/mL
5 | Cl.Cl.Cn1cc(NC(=O)CCC(=O)Nc2cc(C(=O)NCCC(=N)N)n(C)c2)cc1C(=O)NCCC(=N)N | – | 300 | > 40 | – | – | – | – | >400 | 70 | – | > 100 | > 400 | 20 | > 100 | – | – | > 400 | 400 | > 100 | > 100 | MCC (Vaccinia virus [25]): > 400 µg/mL; MIC (Vaccinia virus [17]): >400 µg/mL; MCC (PRK): > 100 µg/mL; MCC (Vaccinia virus [26]): > 400 µg/mL; MCC (Vaccinia virus [27]): > 400 µg/mL; MCC (Vaccinia virus [28]): > 400 µg/mL; IC50 (P388 [29]): > 20 µg/mL; IC50 (FM3A [23]): > 100 µg/mL; IC50 [24]: > 100 µg/mL
6 | Cl.Cl.Cn1cc(NC(=O)c2cc(NC(=O)CCCCCCCCCC(=O)Nc3cc(C(=O)Nc4cc(C(=O)NCCC(=N)N)n(C)c4)n(C)c3)cn2C)cc1C(=O)NCCC(=N)N | > 40 | 2 | 20 | – | 100 | >40 | 1.9e+07 | 10.3 | 0.2 | 100 | > 40 | > 40 | 2 | > 10 | 18 | – | – | – | – | – | MCC (Vaccinia virus [30]): > 40 µg/mL; MIC (Vaccinia virus [12]): 20 µg/mL
